Test results reported in ChEMBL document CHEMBL4339200, “Structure-based Discovery of Phenyl (3-Phenylpyrrolidin-3-yl)sulfones as Selective, Orally Active RORγt Inverse Agonists” (ACS Med Chem Lett, 2019).
Calls of active or inactive are those of the source. The rule behind the calls is not given here.

Assays:
[1] = Stability in mouse liver microsomes assessed as parent compound remaining after 10 mins; format: ADME, Microsome; details: read-out: Stability
In short: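 Rough stability screen: compound incubated with mouse liver microsomes for 10 min, reported as percentage of parent remaining.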

[2] = target: T1, Nuclear receptor ROR-alpha (Homo sapiens) (UniProt P35398); assay: Agonist activity at GAL4-fused RORalpha LBD (272 to 556 residues) (unknown origin) expressed in human Jurkat cells measured after 18 hrs by native IL17 promoter driven steady-glo luciferase assay; format: cell-based
T1 sequence (whole entry): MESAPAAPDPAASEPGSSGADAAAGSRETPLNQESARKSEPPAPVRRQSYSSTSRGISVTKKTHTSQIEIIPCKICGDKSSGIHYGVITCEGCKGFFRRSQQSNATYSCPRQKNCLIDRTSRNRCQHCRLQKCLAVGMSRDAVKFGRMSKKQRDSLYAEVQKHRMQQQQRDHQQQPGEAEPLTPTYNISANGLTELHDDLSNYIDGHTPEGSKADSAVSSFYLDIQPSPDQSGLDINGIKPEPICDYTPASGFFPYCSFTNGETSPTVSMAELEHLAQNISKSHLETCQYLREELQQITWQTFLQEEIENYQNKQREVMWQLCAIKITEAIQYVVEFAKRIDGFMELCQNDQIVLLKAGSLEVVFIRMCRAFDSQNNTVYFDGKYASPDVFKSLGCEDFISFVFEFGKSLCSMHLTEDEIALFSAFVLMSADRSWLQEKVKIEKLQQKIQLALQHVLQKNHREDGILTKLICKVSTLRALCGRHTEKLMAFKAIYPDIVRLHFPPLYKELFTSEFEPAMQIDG

[3] = target: T2, Nuclear receptor ROR-beta (Homo sapiens) (UniProt Q92753); assay: Agonist activity at GAL4-fused RORbeta LBD (200 to 559 residues) (unknown origin) expressed in human Jurkat cells measured after 18 hrs by native IL17 promoter driven steady-glo luciferase assay; format: cell-based
T2 sequence (whole entry): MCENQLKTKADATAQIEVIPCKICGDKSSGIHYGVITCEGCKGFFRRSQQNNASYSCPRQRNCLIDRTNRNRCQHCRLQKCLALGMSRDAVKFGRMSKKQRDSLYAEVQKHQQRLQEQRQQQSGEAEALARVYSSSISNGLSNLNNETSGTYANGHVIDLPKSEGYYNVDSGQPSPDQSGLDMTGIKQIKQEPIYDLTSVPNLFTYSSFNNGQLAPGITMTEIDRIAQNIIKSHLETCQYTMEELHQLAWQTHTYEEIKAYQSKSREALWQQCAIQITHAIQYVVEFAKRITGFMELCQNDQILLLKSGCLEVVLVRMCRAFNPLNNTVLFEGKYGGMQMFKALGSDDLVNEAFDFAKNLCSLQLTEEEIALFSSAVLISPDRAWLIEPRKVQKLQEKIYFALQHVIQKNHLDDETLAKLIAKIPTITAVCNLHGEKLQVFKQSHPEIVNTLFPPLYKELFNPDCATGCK

[4] = Tmax in Balb/c mouse at 10 mg/kg, po; format: ADME, organism-based; details: in vivo
In short: (§1)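 Balb/c mice given a single intravenous dose of 2 mg/kg or an oral dose of 10 mg/kg. Plasma exposure was followed to derive Cmax, Tmax, AUC, t1/2, clearance, Vss and oral bioavailability (F).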

[5] = AUC in Balb/c mouse at 2 mg/kg, iv; format: ADME, organism-based; details: in vivo; in short: as §1
[6] = Inhibition of CYP1B2 (unknown origin); format: ADME, Homo sapiens
Mus musculus = assay: Inhibition of IL2/IL23-induced IL6 production in po bid dosed C57BL/6 mouse treated 30 mins prior to 24 hrs IL2 challenge followed by IL2/IL23 addition at 0,7 and 23 hrs measured after 7 hrs post last IL2/IL23 challenge; format: functional, organism-based
In short: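 Naive mice were challenged three times with IL-2 plus IL-23 (first at 0 and 7 h) and dosed orally bid at 5, 15 or 50 mg/kg. Serum cytokines were measured 7 h after the final IL-2/IL-23 administration. An anti-IL-23 antibody served as positive control.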

**Q.** Which results are given for `O=C(O)[C@H]1CC[C@H](C(=O)N2CC[C@](c3ccc(C(F)(C(F)(F)F)C(F)(F)F)cc3)(S(=O)(=O)c3ccc(F)cc3)C2)CC1`?
**A.** remaining at 10 min [1]: 86%; Activity [2]: inactive; Activity [3]: inactive; Tmax [4]: 2 h; AUC [5]: 7.4 µM·h; IC50 [6]: > 20 µM; inhibition (Mus musculus): Dose-dependent effect
